According to ChEMBL document CHEMBL1145535, “Clonal diversity and resistance mechanisms in tetracycline-nonsusceptible Streptococcus pneumoniae isolates in Poland” (2007):
≈ marks a conversion by molar mass, not a printed value.

What was measured:
Format in all cases: functional
Streptococcus pneumoniae [1] = assay: Antimicrobial susceptibility of tetracycline-resistant Streptococcus pneumoniae from respiratory tract disease patient assessed as percent resistant isolates
In short: (§1)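 MICs determined for all tetracycline-resistant isolates by broth microdilution per CLSI recommendations. Agents tested included tetracycline, doxycycline, penicillin G, erythromycin and chloramphenicol. FDA breakpoints were applied to categorize tigecycline results.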

Streptococcus pneumoniae [2] = assay: Antimicrobial susceptibility of tetracycline-resistant Streptococcus pneumoniae from respiratory tract disease patient assessed as percent susceptible isolates; in short: as §1
Streptococcus pneumoniae [3] = assay: Antimicrobial activity against Streptococcus pneumoniae ATCC 49619
In short: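 MICs determined by broth microdilution as recommended by CLSI. Agents tested included tetracycline, doxycycline, penicillin G, erythromycin and chloramphenicol. Tigecycline results were interpreted against FDA breakpoints.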

Structure (SMILES)	Activity (Streptococcus pneumoniae [1]) [%]	Activity (Streptococcus pneumoniae [2]) [%]	MIC50 (Streptococcus pneumoniae [3]) [µg/mL]	MIC90 (Streptococcus pneumoniae [3]) [µg/mL]
CO/N=C(\C(=O)N[C@@H]1C(=O)N2C(C(=O)O)=C(COC(C)=O)CS[C@H]12)c1csc(N)n1 [CEFOTAXIME]	2.1	93.8	0.015 (≈ 0.0329 µM)	1 (≈ 2.2 µM)
O=C(N[C@H](CO)[C@H](O)c1ccc([N+](=O)[O-])cc1)C(Cl)Cl [CHLORAMPHENICOL]	39.2	70.7	4 (≈ 12.4 µM)	16 (≈ 49.5 µM)
CCC[C@@H]1C[C@@H](C(=O)N[C@@H]([C@H]2O[C@H](SC)[C@H](O)[C@@H](O)[C@H]2O)[C@H](C)Cl)N(C)C1 [CLINDAMYCIN]	23.1	76.9	≤ 0.03	> 4
C[C@H]1c2cccc(O)c2C(=O)C2=C(O)[C@]3(O)C(=O)C(C(N)=O)=C(O)[C@@H](N(C)C)[C@@H]3[C@@H](O)[C@@H]21.O [DOXYCYCLINE]	25.2	19.9	4	8
CC[C@H]1OC(=O)[C@H](C)[C@@H](O[C@H]2C[C@@](C)(OC)[C@@H](O)[C@H](C)O2)[C@H](C)[C@@H](O[C@@H]2O[C@H](C)C[C@H](N(C)C)[C@H]2O)[C@](C)(O)C[C@@H](C)C(=O)[C@H](C)[C@@H](O)[C@]1(C)O [ERYTHROMYCIN]	26.4	72.4	≤ 0.25	> 16
C[C@H]1COc2c(N3CCN(C)CC3)c(F)cc3c(=O)c(C(=O)O)cn1c23.C[C@H]1COc2c(N3CCN(C)CC3)c(F)cc3c(=O)c(C(=O)O)cn1c23.O [LEVOFLOXACIN]	0.4	98.8	1	1
CC(=O)NC[C@H]1CN(c2ccc(N3CCOCC3)c(F)c2)C(=O)O1 [LINEZOLID]		100	1 (≈ 2.96 µM)	1 (≈ 2.96 µM)
C[C@@H](O)[C@H]1C(=O)N2C(C(=O)O)=C(S[C@@H]3CN[C@H](C(=O)N(C)C)C3)[C@H](C)[C@H]12 [MEROPENEM]	0.4	86.8	≤ 0.015	0.5 (≈ 1.3 µM)
CN(C)c1ccc(O)c2c1C[C@H]1C[C@H]3[C@H](N(C)C)C(O)=C(C(N)=O)C(=O)[C@@]3(O)C(O)=C1C2=O [MINOCYCLINE]	38.8	24.4	4 (≈ 8.74 µM)	8 (≈ 17.5 µM)
CC1(C)S[C@@H]2[C@H](NC(=O)Cc3ccccc3)C(=O)N2[C@H]1C(=O)O [PENICILLIN G]	14.9	74	0.015 (≈ 0.0449 µM)	2 (≈ 5.98 µM)
CO[C@H]1/C=C/O[C@@]2(C)Oc3c(C)c(O)c4c(O)c(c(/C=N/N5CCN(C)CC5)c(O)c4c3C2=O)NC(=O)/C(C)=C\C=C\[C@H](C)[C@H](O)[C@@H](C)[C@@H](O)[C@@H](C)[C@H](OC(C)=O)[C@@H]1C [RIFAMPIN]	0.8	98.8	≤ 0.03	≤ 0.03
CC[C@H]1OC(=O)[C@H](C)C(=O)[C@H](C)[C@@H](O[C@@H]2O[C@H](C)C[C@H](N(C)C)[C@H]2O)[C@](C)(OC)C[C@@H](C)C(=O)[C@H](C)[C@H]2N(CCCCn3cnc(-c4cccnc4)c3)C(=O)O[C@]12C [TELITHROMYCIN]	0.4	98.8	≤ 0.015	≤ 0.015
CN(C)[C@@H]1C(O)=C(C(N)=O)C(=O)[C@@]2(O)C(O)=C3C(=O)c4c(O)cccc4[C@@](C)(O)[C@H]3C[C@@H]12 [TETRACYCLINE]	100		32 (≈ 72 µM)	64 (≈ 144 µM)
CN(C)c1cc(NC(=O)CNC(C)(C)C)c(O)c2c1C[C@H]1C[C@H]3[C@H](N(C)C)C(O)=C(C(N)=O)C(=O)[C@@]3(O)C(O)=C1C2=O [TIGECYCLINE]		100	0.015 (≈ 0.0256 µM)	0.03 (≈ 0.0512 µM)
COc1cc(Cc2cnc(N)nc2N)cc(OC)c1OC [TRIMETHOPRIM]	38.4	30.2	2 (≈ 6.89 µM)	8 (≈ 27.6 µM)
CN[C@H](CC(C)C)C(=O)N[C@H]1C(=O)N[C@@H](CC(N)=O)C(=O)N[C@H]2C(=O)N[C@H]3C(=O)N[C@H](C(=O)N[C@H](C(=O)O)c4cc(O)cc(O)c4-c4cc3ccc4O)[C@H](O)c3ccc(c(Cl)c3)Oc3cc2cc(c3O[C@@H]2O[C@H](CO)[C@@H](O)[C@H](O)[C@H]2O[C@H]2C[C@](C)(N)[C@H](O)[C@H](C)O2)Oc2ccc(cc2Cl)[C@H]1O [VANCOMYCIN]		100	0.25 (≈ 0.173 µM)	0.5 (≈ 0.345 µM)
